Starred links: 1 amine or outer side, 2 acyl side, 3 side chain; linkers in the order of their positions; H or OH if unused. Residues, ends and D or L forms follow the SMILES beside them. Ethylenediamine = C(CN[*:2])N[*:1]; GABA = NCCCC(=O)O
How the values were obtained:
Cavia porcellus [1] = species on record: Cavia porcellus; experiment: Inhibition of electrically evoked contractions in guinea pig ileum at 10e-6 M with cocktail comprised of 10 uM thiophan, and 10 mM L-leucylleucine.; assay type: functional
How it was run: (§1)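 Isolated guinea pig ileum, electrically stimulated; inhibition of evoked contractions by compound (HCl salt) at 10⁻⁶ M final. Only tissues responding to 10⁻⁷ M morphine reference were used. Values are the average of two or three experiments.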

Cavia porcellus [2] = species on record: Cavia porcellus; experiment: The compound was tested for inhibition of electrically evoked contractions in guinea pig ileum with bestatin at 10e-6 M conc.; assay type: functional
How it was run: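 Guinea pig ileum, electrically stimulated. Compound at 10⁻⁶ M final concentration, scored as inhibition of evoked contractions. Tissues were qualified with a morphine response at 10⁻⁷ M. Values are the average of two or three experiments. Compounds tested as HCl salts.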

Mu-type opioid receptor = Mu-type opioid receptor (Cavia porcellus, UniProt P97266); experiment: The compound was tested for binding activity towards opioid receptor mu in guinea pig brain membranes.; assay type: cell membranes
How it was run: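 Competitive radioligand binding used male Hartley guinea pig brain membranes at 25 °C in 100 mM NaCl, with 0.5 nM [³H]naloxone (final) for μ sites. Compounds were tested as HCl salts. Data come from single duplicate experiments or are mean ± SEM of three experiments run in duplicate.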

[3] = molecular target: Kappa-type opioid receptor (Cavia porcellus, UniProt P41144); experiment: The compound was tested for binding activity towards opioid receptor kappa in guinea pig brain membranes.; assay type: cell membranes
How it was run: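 Guinea pig brain membranes (male Hartley) in competitive radioligand displacement at 25 °C with 100 mM NaCl. κ sites were labelled with 1 nM (-)-[³H]EKC (final), with 500 nM DADLE and 20 nM sufentanil masking other sites. Compounds were tested as HCl salts. Values are single experiments in duplicate or mean ± SEM of three experiments in duplicate.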

Cavia porcellus [4] = species on record: Cavia porcellus; experiment: Inhibition of electrically evoked contractions in guinea pig ileum at 10e-6 M conc. with cocktail comprised of 10 uM bestatin, 10 uM captopril, 0.3 uM thiophan, and 10 mM L-leucylleucine.; assay type: functional; how it was run: as §1
Cavia porcellus [5] = species on record: Cavia porcellus; experiment: The compound was tested for inhibition of electrically evoked contractions in guinea pig ileum with bestatin at 10e-6 M; assay type: functional; how it was run: as §1

Mu-type opioid receptor, sequence (P97266 whole entry): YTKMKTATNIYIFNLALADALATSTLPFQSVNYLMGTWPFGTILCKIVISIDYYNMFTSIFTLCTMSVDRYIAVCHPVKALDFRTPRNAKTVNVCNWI
Kappa-type opioid receptor, sequence (P41144 whole entry): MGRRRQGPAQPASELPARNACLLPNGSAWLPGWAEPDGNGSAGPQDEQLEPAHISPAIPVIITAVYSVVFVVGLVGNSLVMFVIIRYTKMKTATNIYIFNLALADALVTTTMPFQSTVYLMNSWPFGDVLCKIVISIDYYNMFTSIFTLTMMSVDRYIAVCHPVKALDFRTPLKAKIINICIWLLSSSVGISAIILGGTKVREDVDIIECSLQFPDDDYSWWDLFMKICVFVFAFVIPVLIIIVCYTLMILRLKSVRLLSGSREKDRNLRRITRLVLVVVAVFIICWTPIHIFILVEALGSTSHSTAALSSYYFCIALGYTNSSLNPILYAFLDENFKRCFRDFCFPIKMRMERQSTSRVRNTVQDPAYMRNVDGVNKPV

Structure (SMILES) | Inhibition (Cavia porcellus [1]) | inhibition at 1 µM (Cavia porcellus [2]) | Ki (Mu-type opioid receptor) | Ki [3] | Inhibition (Cavia porcellus [4]) | inhibition at 1 µM (Cavia porcellus [5])
NCCCC(=O)NCCN(CCNC(=O)CCCN)C(=O)CCCN | 0% | 0% | – | – | – | –
NCCCC(=O)NCCNC(=O)[C@H](Cc1ccccc1)NC(=O)CNC(=O)CNC(=O)[C@@H](N)Cc1ccc(O)cc1 (H-YGGF-{Ethylenediamine-GABA}) | – | 29.5% | 16.5 µM | 36.7 µM | 28.5% | –
NCCCC(=O)NCCCN(CCCNC(=O)[C@H](Cc1ccccc1)NC(=O)CNC(=O)CNC(=O)[C@@H](N)Cc1ccc(O)cc1)C(=O)CCCN (HELM PEPTIDE1{Y.G.G.F.[NCCCC(=O)NCCCN(CCCN[*:1])C(=O)CCCN]}$$$$V2.0) | 12.5% | – | 7.3 µM | 5.51 µM | – | 13%
NCCCC(=O)NCCN(CCN(CCNC(=O)[C@H](Cc1ccccc1)NC(=O)CNC(=O)CNC(=O)[C@@H](N)Cc1ccc(O)cc1)C(=O)CCCN)C(=O)CCCN (HELM PEPTIDE1{Y.G.G.F.[NCCCC(=O)NCCN(CCN(CCN[*:1])C(=O)CCCN)C(=O)CCCN]}$$$$V2.0) | 9% | – | 6.76 µM | 3.73 µM | – | –
NCCCC(=O)NCCN(CCNC(=O)[C@H](Cc1ccccc1)NC(=O)CNC(=O)CNC(=O)[C@@H](N)Cc1ccc(O)cc1)C(=O)CCCN (HELM PEPTIDE1{Y.G.G.F.[NCCCC(=O)NCCN(CCN[*:1])C(=O)CCCN]}$$$$V2.0) | – | 13.5% | 14.4 µM | 8.75 µM | 17.5% | –
CC[C@H](C)[C@H](NC(=O)[C@H](CCCNC(=N)N)NC(=O)[C@H](CCCNC(=N)N)NC(=O)[C@H](CC(C)C)NC(=O)[C@H](Cc1ccccc1)NC(=O)CNC(=O)CNC(=O)[C@@H](N)Cc1ccc(O)cc1)C(=O)N[C@@H](CCCNC(=N)N)C(=O)N1CCC[C@H]1C(=O)N[C@@H](CCCCN)C(=O)N[C@@H](CC(C)C)C(=O)N[C@@H](CCCCN)C(=O)O [ANALOG OF DYNORPHIN A] | – | – | 0.05 µM | 0.0036 µM | – | –
